Source: ChEMBL document CHEMBL4428070, “Design, synthesis, and evaluation of 4,6-diaminonicotinamide derivatives as novel and potent immunomodulators targeting JAK3” (Bioorg Med Chem, 2016)
Values belong to the compound of their own block, whether it stands above or below them.

Experiments:
[1] = biological target: T1, Tyrosine-protein kinase JAK3 (Homo sapiens, UniProt P52333); test: Inhibition of human JAK3 assessed as reduction in phosphorylation of Biotin-Lyn-Substrate-2 after 1 hr in presence of ATP by ELISA
T1 sequence (P52333 whole entry): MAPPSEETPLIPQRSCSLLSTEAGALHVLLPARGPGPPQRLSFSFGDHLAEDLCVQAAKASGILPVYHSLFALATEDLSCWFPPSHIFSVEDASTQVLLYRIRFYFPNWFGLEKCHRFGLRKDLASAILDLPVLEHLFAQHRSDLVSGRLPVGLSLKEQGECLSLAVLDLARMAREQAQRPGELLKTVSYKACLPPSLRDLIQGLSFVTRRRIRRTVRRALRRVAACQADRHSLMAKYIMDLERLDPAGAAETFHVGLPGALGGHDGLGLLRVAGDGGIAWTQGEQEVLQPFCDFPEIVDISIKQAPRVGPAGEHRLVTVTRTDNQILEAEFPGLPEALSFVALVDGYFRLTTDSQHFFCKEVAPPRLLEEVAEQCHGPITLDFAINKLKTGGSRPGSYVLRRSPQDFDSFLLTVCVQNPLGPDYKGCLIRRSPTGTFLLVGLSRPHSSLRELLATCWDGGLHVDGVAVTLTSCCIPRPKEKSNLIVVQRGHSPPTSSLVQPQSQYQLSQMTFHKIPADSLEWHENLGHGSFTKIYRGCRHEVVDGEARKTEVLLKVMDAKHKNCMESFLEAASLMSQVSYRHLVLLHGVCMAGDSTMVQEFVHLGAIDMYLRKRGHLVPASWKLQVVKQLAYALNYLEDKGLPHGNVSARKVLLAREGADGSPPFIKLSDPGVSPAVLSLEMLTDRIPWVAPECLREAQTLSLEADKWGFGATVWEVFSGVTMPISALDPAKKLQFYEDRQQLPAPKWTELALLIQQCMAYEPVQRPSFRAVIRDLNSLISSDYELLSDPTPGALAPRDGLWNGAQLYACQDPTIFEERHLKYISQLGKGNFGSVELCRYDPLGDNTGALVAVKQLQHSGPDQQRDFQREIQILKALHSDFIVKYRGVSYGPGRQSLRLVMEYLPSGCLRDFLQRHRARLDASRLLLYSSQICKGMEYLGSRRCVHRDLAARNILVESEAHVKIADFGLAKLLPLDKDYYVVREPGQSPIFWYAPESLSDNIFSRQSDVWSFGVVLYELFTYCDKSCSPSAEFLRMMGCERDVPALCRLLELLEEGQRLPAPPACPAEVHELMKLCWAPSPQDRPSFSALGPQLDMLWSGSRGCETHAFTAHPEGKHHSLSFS

[2] = biological target: Tyrosine-protein kinase JAK1 (Homo sapiens, UniProt P23458); test: Inhibition of human JAK1 assessed as reduction in phosphorylation of Biotin-Lyn-Substrate-2 after 1 hr in presence of ATP by ELISA
Chain of Tyrosine-protein kinase JAK1 (P23458 whole entry): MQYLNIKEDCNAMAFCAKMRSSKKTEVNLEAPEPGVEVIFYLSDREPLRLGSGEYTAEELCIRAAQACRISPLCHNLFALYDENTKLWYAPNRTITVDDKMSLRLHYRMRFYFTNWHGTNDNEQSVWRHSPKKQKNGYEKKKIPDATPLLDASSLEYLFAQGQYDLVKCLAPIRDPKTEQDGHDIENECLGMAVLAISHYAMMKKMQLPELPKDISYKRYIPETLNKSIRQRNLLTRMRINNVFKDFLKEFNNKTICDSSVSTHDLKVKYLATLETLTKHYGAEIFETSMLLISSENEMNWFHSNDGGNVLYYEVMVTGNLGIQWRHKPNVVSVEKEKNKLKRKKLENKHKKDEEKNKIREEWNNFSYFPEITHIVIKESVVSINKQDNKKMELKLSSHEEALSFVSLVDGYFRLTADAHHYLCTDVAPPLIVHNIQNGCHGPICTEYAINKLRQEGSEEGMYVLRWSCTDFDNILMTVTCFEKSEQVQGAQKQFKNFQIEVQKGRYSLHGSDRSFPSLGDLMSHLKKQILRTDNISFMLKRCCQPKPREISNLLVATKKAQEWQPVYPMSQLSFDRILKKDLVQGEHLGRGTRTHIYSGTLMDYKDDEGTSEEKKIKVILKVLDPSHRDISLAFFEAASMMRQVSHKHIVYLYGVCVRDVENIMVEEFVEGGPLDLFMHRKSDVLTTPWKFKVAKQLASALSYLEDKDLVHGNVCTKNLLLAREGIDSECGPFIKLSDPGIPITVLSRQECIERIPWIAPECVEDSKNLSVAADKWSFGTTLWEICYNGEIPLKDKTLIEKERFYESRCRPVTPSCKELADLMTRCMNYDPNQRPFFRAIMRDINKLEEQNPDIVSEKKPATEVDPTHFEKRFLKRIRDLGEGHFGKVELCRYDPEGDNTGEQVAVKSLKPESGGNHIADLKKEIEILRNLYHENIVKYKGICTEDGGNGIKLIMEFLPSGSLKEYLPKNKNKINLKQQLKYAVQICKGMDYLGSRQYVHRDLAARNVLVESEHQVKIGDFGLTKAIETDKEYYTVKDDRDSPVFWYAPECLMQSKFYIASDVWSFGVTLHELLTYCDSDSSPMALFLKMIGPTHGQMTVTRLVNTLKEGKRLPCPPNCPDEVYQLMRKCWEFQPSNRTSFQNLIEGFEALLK

[3] = biological target: Tyrosine-protein kinase JAK2 (Homo sapiens, UniProt O60674); test: Inhibition of human JAK2 assessed as reduction in phosphorylation of Biotin-Lyn-Substrate-2 after 1 hr in presence of ATP by ELISA
Chain of Tyrosine-protein kinase JAK2 (O60674 whole entry): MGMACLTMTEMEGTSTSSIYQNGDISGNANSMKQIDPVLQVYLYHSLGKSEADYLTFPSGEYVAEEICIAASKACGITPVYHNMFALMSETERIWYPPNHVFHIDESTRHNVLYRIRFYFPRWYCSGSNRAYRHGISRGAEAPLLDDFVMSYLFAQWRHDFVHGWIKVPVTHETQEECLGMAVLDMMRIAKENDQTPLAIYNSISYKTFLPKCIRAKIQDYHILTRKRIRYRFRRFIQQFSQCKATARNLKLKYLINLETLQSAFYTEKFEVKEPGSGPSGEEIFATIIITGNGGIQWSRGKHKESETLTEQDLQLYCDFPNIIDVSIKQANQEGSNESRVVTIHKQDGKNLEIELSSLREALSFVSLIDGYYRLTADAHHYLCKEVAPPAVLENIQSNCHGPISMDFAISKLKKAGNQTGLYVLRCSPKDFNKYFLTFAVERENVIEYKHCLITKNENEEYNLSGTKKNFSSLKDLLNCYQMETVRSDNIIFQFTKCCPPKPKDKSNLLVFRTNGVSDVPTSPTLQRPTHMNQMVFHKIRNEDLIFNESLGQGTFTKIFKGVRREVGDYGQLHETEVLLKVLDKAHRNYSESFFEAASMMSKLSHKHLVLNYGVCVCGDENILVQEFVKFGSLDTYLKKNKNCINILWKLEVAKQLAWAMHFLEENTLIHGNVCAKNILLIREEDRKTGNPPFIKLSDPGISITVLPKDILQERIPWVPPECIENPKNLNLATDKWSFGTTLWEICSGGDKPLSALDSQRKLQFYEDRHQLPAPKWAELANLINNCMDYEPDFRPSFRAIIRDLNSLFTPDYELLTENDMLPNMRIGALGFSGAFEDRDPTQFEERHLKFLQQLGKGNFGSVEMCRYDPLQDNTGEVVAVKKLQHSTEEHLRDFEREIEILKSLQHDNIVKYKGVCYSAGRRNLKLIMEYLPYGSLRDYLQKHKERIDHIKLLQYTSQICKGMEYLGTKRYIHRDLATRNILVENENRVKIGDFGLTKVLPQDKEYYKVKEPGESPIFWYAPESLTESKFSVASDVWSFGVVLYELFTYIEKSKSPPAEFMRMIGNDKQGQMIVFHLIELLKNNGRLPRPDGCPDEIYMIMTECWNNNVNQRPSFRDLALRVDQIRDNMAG

[4] = biological target: Voltage-gated inwardly rectifying potassium channel KCNH2 (Homo sapiens, UniProt Q12809); test: Inhibition of human ERG expressed in CHO-K1 cells after 10 mins by Rb efflux assay; assay type: cell-based
Chain of Voltage-gated inwardly rectifying potassium channel KCNH2 (Q12809 whole entry): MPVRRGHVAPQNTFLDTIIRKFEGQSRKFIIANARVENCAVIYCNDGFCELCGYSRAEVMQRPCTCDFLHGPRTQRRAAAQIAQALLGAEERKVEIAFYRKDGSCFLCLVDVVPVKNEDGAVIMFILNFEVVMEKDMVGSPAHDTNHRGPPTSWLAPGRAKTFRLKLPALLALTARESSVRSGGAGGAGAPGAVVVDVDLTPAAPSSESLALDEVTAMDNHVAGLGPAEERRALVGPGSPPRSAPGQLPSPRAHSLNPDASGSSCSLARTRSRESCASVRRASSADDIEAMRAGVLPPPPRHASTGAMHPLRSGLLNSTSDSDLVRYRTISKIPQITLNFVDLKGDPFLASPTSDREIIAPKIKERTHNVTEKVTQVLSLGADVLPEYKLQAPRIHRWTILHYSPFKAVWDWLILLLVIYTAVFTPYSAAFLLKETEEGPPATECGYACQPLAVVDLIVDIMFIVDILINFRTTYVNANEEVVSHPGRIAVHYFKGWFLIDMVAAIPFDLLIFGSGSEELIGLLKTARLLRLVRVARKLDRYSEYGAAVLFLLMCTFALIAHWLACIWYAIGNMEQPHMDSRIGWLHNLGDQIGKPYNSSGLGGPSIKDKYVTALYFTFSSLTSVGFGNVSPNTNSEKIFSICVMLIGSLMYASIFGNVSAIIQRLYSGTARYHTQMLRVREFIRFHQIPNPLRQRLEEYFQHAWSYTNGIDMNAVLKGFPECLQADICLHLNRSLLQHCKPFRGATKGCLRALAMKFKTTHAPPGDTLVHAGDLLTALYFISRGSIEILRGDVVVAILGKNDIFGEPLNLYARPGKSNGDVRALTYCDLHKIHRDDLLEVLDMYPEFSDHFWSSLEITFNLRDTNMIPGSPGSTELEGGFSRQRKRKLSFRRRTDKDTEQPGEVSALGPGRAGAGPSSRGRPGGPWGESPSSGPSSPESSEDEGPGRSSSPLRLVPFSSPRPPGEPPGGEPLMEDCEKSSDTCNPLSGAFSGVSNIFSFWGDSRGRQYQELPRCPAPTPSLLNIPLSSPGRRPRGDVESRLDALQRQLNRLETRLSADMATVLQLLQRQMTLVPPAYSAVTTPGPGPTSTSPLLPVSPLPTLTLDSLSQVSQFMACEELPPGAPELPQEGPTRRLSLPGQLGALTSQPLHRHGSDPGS

Rattus norvegicus [5] = test: Immunomodulatory activity in ACI-to-Lewis rat heterotopic cardiac transplant model assessed as mean survival time at 0.02 mg/kg, im dosed from day of transplantation once daily for 14 consecutive days measured for 28 days; assay type: functional
Rattus norvegicus [6] = test: Immunomodulatory activity in ACI-to-Lewis rat heterotopic cardiac transplant model assessed as cardiac allograft survival at 10 mg/kg, po coadministered with tacrolimus at 0.02 mg/kg, im dosed from day of transplantation once daily for 14 consecutive days; assay type: functional
Outline: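 ACI rat hearts transplanted heterotopically into Lewis recipients. Oral drug given once daily for 14 consecutive days starting on the day of operation. In the combination arm, tacrolimus was given intramuscularly once daily. Cardiac allograft survival was checked by daily palpation for 28 days and expressed as median survival time (MST).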

[7] = biological target: T2, CDK2/Cyclin A2 (Homo sapiens) (UniProt P24941+P20248); test: Inhibition of CDK2/CycA (unknown origin) at 1 uM; assay type: protein-complex assay
[8] = biological target: Mitogen-activated protein kinase kinase kinase 9 (Homo sapiens) (UniProt P80192); test: Inhibition of MLK1 (unknown origin) at 1 uM
[9] = biological target: High affinity nerve growth factor receptor (Homo sapiens) (UniProt P04629); test: Inhibition of TRKA (unknown origin) at 1 uM
Chain of High affinity nerve growth factor receptor (Homo sapiens) (P04629 33-796 limits assumed): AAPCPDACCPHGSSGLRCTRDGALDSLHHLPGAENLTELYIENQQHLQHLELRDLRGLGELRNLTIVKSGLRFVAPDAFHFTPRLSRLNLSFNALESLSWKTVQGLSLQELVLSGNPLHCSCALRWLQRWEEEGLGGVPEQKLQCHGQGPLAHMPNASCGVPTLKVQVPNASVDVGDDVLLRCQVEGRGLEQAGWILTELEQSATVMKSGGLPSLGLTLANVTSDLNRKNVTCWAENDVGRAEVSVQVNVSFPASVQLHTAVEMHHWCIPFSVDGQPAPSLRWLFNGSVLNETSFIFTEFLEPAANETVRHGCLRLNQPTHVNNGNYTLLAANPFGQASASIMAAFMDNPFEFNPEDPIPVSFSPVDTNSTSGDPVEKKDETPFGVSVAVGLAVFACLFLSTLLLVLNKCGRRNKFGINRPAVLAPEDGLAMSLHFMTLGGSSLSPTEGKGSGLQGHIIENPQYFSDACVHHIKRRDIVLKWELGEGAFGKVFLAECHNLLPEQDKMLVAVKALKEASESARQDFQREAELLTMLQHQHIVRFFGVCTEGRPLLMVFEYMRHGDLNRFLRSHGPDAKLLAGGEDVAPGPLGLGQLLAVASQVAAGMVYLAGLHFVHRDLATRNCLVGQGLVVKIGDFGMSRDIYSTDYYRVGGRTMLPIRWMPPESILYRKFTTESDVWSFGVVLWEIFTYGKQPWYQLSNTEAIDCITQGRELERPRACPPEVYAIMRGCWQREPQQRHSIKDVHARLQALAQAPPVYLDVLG

[10] = biological target: Tyrosine-protein kinase ABL1 (Homo sapiens) (UniProt P00519); test: Inhibition of ABL (unknown origin) at 1 uM
[11] = biological target: Tyrosine-protein kinase BTK (Homo sapiens) (UniProt Q06187); test: Inhibition of BTK (unknown origin) at 1 uM
[12] = biological target: Serine/threonine-protein kinase Chk1 (Homo sapiens) (UniProt O14757); test: Inhibition of CHK1 (unknown origin) at 1 uM
Chain of Serine/threonine-protein kinase Chk1 (Homo sapiens) (O14757 whole entry): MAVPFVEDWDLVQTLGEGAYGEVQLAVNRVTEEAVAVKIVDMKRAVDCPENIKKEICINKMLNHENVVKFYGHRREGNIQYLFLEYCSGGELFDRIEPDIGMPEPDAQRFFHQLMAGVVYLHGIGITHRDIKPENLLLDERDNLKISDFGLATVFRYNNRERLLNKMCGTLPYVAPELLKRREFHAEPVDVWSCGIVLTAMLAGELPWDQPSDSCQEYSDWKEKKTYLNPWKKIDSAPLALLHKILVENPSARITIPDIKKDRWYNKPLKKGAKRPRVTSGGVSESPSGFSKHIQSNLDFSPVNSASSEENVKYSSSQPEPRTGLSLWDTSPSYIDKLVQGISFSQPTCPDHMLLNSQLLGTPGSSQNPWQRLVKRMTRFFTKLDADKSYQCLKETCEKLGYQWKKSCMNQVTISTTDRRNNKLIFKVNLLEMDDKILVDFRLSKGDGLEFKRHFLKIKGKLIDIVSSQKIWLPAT

[13] = biological target: Aurora kinase C (Homo sapiens) (UniProt Q9UQB9); test: Inhibition of AurC (unknown origin) at 1 uM
Chain of Aurora kinase C (Homo sapiens) (Q9UQB9 whole entry, canonical isoform): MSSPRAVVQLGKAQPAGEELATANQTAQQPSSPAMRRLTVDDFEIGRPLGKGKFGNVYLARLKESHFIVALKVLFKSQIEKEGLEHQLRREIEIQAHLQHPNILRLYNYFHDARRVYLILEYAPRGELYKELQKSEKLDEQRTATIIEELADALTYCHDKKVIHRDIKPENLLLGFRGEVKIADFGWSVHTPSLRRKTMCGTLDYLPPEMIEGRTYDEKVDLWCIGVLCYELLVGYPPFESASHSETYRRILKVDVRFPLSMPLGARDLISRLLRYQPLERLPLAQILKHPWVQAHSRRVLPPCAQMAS

[14] = biological target: Casein kinase I isoform delta (Homo sapiens) (UniProt P48730); test: Inhibition of CK1delta (unknown origin) at 1 uM
[15] = biological target: Epidermal growth factor receptor (Homo sapiens) (UniProt P00533); test: Inhibition of EGFR (unknown origin) at 1 uM
[16] = biological target: Focal adhesion kinase 1 (Homo sapiens) (UniProt Q05397); test: Inhibition of FAK (unknown origin) at 1 uM
[17] = biological target: Receptor tyrosine-protein kinase erbB-2 (Homo sapiens) (UniProt P04626); test: Inhibition of HER2 (unknown origin) at 1 uM
[18] = biological target: Ephrin type-A receptor 2 (Homo sapiens) (UniProt P29317); test: Inhibition of EPHA2 (unknown origin) at 1 uM
[19] = biological target: RAC-alpha serine/threonine-protein kinase (Homo sapiens) (UniProt P31749); test: Inhibition of AKT1 (unknown origin) at 1 uM
[20] = biological target: Angiopoietin-1 receptor (Homo sapiens) (UniProt Q02763); test: Inhibition of TIE2 (unknown origin) at 1 uM
[21] = biological target: Bone morphogenetic protein receptor type-1A (Homo sapiens) (UniProt P36894); test: Inhibition of BMPR1A (unknown origin) at 1 uM
[22] = biological target: Tyrosine-protein kinase ZAP-70 (Homo sapiens) (UniProt P43403); test: Inhibition of ZAP70 (unknown origin) at 1 uM
[23] = biological target: Calcium/calmodulin-dependent protein kinase type II subunit alpha (Homo sapiens) (UniProt Q9UQM7); test: Inhibition of CaMK2alpha (unknown origin) at 1 uM
[24] = biological target: T2, CDK2/Cyclin A2 (Homo sapiens); test: Inhibition of CDK2/CycA (unknown origin) at 0.1 uM; assay type: protein-complex assay
[25] = biological target: Mitogen-activated protein kinase kinase kinase 9 (Homo sapiens) (UniProt P80192); test: Inhibition of MLK1 (unknown origin) at 0.1 uM
[26] = biological target: High affinity nerve growth factor receptor (Homo sapiens) (UniProt P04629); test: Inhibition of TRKA (unknown origin) at 0.1 uM
[27] = biological target: T2, CDK2/Cyclin A2 (Homo sapiens); test: Inhibition of CDK2/CycA (unknown origin) at 0.01 uM; assay type: protein-complex assay
[28] = biological target: Mitogen-activated protein kinase kinase kinase 9 (Homo sapiens) (UniProt P80192); test: Inhibition of MLK1 (unknown origin) at 0.01 uM
[29] = biological target: High affinity nerve growth factor receptor (Homo sapiens) (UniProt P04629); test: Inhibition of TRKA (unknown origin) at 0.01 uM
[30] = Intrinsic clearance in rat liver microsomes in presence of NADPH; assay type: ADME, Microsome; settings: read-out: CLH
Outline: (§1)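 Incubation with rat or human liver microsomes plus NADPH-generating system; intrinsic clearance expressed as mL/min/kg (n=2).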

[31] = Intrinsic clearance in human liver microsomes in presence of NADPH; assay type: ADME, Microsome; settings: read-out: CLH; outline: as §1
[32] = Effective permeability of the compound at pH 6.5 by PAMPA; assay type: ADME; settings: read-out: Peff
Outline: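 Parallel artificial membrane permeability assay, donor buffer pH 6.5; effective permeability reported in cm/sec (n=3).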

[33] = AUC (0 to 24 hrs) in rat at 1 mg/kg, iv; assay type: ADME, organism-based; design: dose 1 mg/kg, time < 24 hr, route intravenous; settings: in vivo
[34] = Half life in rat at 1 mg/kg, iv; assay type: ADME, organism-based; settings: in vivo
[35] = Volume of distribution at steady state in rat at 1 mg/kg, iv; assay type: ADME, organism-based; settings: in vivo, read-out: Vdss
[36] = Total clearance in rat at 1 mg/kg, iv; assay type: ADME, organism-based; settings: in vivo
[37] = Cmax in rat at 1 mg/kg, po; assay type: ADME, organism-based; design: dose 1 mg/kg, route oral; settings: in vivo
[38] = Tmax in rat at 1 mg/kg, po; assay type: ADME, organism-based; settings: in vivo
[39] = AUC (0 to 24 hrs) in rat at 1 mg/kg, po; assay type: ADME, organism-based; design: dose 1 mg/kg, time < 24 hr, route oral; settings: in vivo
[40] = Oral bioavailability in rat at 1 mg/kg; assay type: ADME, organism-based; settings: in vivo
[41] = biological target: Tyrosine-protein kinase JAK3 (Homo sapiens) (UniProt P52333); test: Inhibition of human JAK3 assessed as phosphorylation of Biotin-Lyn-Substrate-2 at 1 uM after 1 hr in presence of ATP by ELISA

SMILES: Cc1nc2ccc(Nc3cc(NC4CCN(c5ccc(C#N)cn5)CC4)c(C(N)=O)cn3)cc2o1
- IC50 [1]: 25 nM
- IC50 [3]: 130 nM

SMILES: N#Cc1ccc(N2CCC(Nc3cc(Nc4ccccc4)ncc3C(N)=O)CC2)nc1
- IC50 [1]: 18 nM
- IC50 [3]: 190 nM

SMILES: C=CC[C@@H]1/C=C(\C)C[C@H](C)C[C@H](OC)[C@H]2O[C@@](O)(C(=O)C(=O)N3CCCC[C@H]3C(=O)O[C@H](/C(C)=C/[C@@H]3CC[C@@H](O)[C@H](OC)C3)[C@H](C)[C@@H](O)CC1=O)[C@H](C)C[C@@H]2OC [TACROLIMUS ANHYDROUS]
- MST (Rattus norvegicus [5]): 6.5 days

SMILES: C[C@@H]1CCCC[C@@H]1Nc1cc(Nc2ccccc2)ncc1C(N)=O
- IC50 [1]: 37 nM

SMILES: Cc1nc2cc(Nc3cc(NC4CCN(c5ccc(C#N)cn5)CC4)c(C(N)=O)cn3)ccc2o1
- IC50 [1]: 22 nM
- IC50 [3]: 400 nM

SMILES: Cc1nccc(Nc2cc(NC3CCN(c4ccc(C#N)cc4)CC3)c(C(N)=O)cn2)n1
- MST (Rattus norvegicus [6]): 22.5 days
- IC50 [2]: 4.2 nM
- IC50 [3]: 3.5 nM
- IC50 [4]: > 100000 nM
- inhibition [7]: 96%
- inhibition [8]: 96%
- inhibition [9]: 94%
- inhibition [10]: 54%
- inhibition [11]: 49%
- inhibition [12]: 33%
- inhibition [13]: 28%
- inhibition [14]: 25%
- inhibition [15]: 19%
- inhibition [16]: 18%
- inhibition [17]: 14%
- inhibition [18]: 11%
- inhibition [19]: 10%
- inhibition [20]: 8%
- inhibition [21]: 3%
- inhibition [22]: -2%
- inhibition [23]: -1%
- inhibition [24]: 76%
- inhibition [25]: 84%
- inhibition [26]: 49%
- inhibition [27]: 27%
- inhibition [28]: 26%
- inhibition [29]: 8%
- CLint scaled [30]: 146 mL/min/kg
- CLint scaled [31]: 109 mL/min/kg
- Papp [32]: > 30 ×10⁻⁶ cm/s
- AUC(0-t) at 24 h [33]: 1180 ng·h/mL
- half-life [34]: 3.4 h
- Vd [35]: 3.5 L/kg
- clearance [36]: 14.3 mL/min/kg
- Cmax [37]: 52.9 ng/mL
- Tmax [38]: 0.4 h
- AUC(0-t) at 24 h [39]: 278 ng·h/mL
- bioavailability [40]: 23.6%

SMILES: Cc1nccc(Nc2cc(NC3CCN(c4ccc(C#N)cn4)CC3)c(C(N)=O)cn2)n1
- IC50 [2]: 5.4 nM
- IC50 [3]: 3.2 nM
- IC50 [4]: 8100 nM

SMILES: Cc1nccc(Nc2cc(N[C@@H]3CCN(c4ccc(C#N)cn4)C[C@@H]3F)c(C(N)=O)cn2)n1
- IC50 [2]: 0.24 nM
- IC50 [4]: > 100000 nM

SMILES: NC(=O)c1cnc(N)cc1NCc1ccccc1
- IC50 [1]: > 1000 nM
- inhibition [41]: 41%

SMILES: CN(c1ccccc1)c1cc(NCc2ccccc2)c(C(N)=O)cn1
- IC50 [1]: > 1000 nM
- inhibition [41]: 40%

More lines, in order of falling IC50 [1], values ahead:

- IC50 [1]: 1.1 nM
- IC50 [2]: 6.7 nM
- IC50 [3]: 5.3 nM
SMILES: Cc1cnc(Nc2cc(NC3CCN(c4ccc(C#N)cn4)CC3)c(C(N)=O)cn2)cn1
- IC50 [4]: 4800 nM

- IC50 [1]: 1 nM
- IC50 [2]: 1.9 nM
- IC50 [3]: 4 nM
SMILES: Cc1cncc(Nc2cc(NC3CCN(c4ccc(C#N)cn4)CC3)c(C(N)=O)cn2)n1
- IC50 [4]: 5400 nM

- IC50 [1]: 0.72 nM
- IC50 [2]: 2.5 nM
- IC50 [3]: 4.1 nM
SMILES: N#Cc1ccc(N2CCC(Nc3cc(Nc4cnccn4)ncc3C(N)=O)CC2)nc1
- IC50 [4]: 7700 nM

- IC50 [1]: 0.61 nM
- IC50 [2]: 3.5 nM
- IC50 [3]: 5.5 nM
SMILES: N#Cc1ccc(N2CCC(Nc3cc(Nc4ccncn4)ncc3C(N)=O)CC2)nc1
- IC50 [4]: 17000 nM

- IC50 [1]: 0.46 nM
- IC50 [2]: 2.9 nM
SMILES: N#Cc1ccc(N2CCC(Nc3cc(Nc4ccccn4)ncc3C(N)=O)CC2)nc1
- IC50 [4]: 360 nM
